Data published in article PMC8434796 (Glycobiology, 2021).
Values after ≈ are worked out from the molar mass of the structure shown. Values joined by “and” are separate entries in the source; they are usually repeats but may differ in a detail not shown here. Identical values can stand only once.

Assays:
[1] = system: NIH3T3 cells; test: Cell population doubling time; type: cell-based, mouse; settings: 72 h; for Doubling time: control 21 h
[2] = system: NIH3T3 cells; test: Inhibition of hyaluronan secreted in NIH3T3 cell culture media; type: cell-based, mouse; settings: for Effect on hyaluronan production (in words): NIH3T3 HA production assay; for IC50: Mus musculus, NIH3T3, 72 h, read-out: IC50 for inhibition of hyaluronan deposition in cell culture media
[3] = system: NIH3T3 cells; test: MTT cell viability assay; type: cell-based, mouse; settings: proliferating NIH3T3 cells, 3 days incubation
Summary of the method: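 Proliferating NIH3T3 fibroblasts exposed for 3 days to rising test compound concentrations. MTT (5 mg/mL in PBS, 10 μL per 100 μL medium) incubated 3 h at 37°C, 5% CO2. Plates centrifuged, medium removed, formazan dissolved in DMSO, absorbance read at 570 nm. n = 3.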

[4] = system: Drosophila mutEt15 (I1056F/M); settings: Drosophila line with CRISPR/Cas9 point mutation I1056F/M; ref Douris et al. 2016; cited from earlier work
[5] = system: Drosophila WT; settings: wild-type Drosophila; ref Douris et al. 2016; cited from earlier work
[6] = system: HAS3; test: qPCR relative expression of HAS3 in NIH3T3 cells; type: cell-based, mouse
Summary of the method: (§1)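 Total RNA isolated with TRI reagent; concentration and quality checked by spectrophotometry and electrophoresis. Target mRNA quantified by SYBR Green real-time qPCR and normalized to GAPDH mRNA. Values are mean ± SD of three technical replicates.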

[7] = system: zebrafish embryos; settings: ref Park et al. 2019; cited from earlier work
[8] = system: HAS2; test: qPCR relative expression of HAS2 in NIH3T3 cells; type: cell-based, mouse
Summary of the method: as §1

[9] = system: CCl4 induced liver fibrosis; test: CCl4-induced liver fibrosis in mice; type: in vivo; settings: for Blood parameters, compound alone vs control group: mice treated by compound only, 600 mg/kg daily; for Hepatotoxicity of compound alone (AST/ALT): mice, daily dose of 600 mg/kg per os
[10] = system: Hyal1; test: qPCR relative expression of Hyal1 in NIH3T3 cells; type: cell-based, mouse
Summary of the method: as §1

[11] = system: Hyal2; test: qPCR relative expression of Hyal2 in NIH3T3 cells; type: cell-based, mouse
Summary of the method: as §1

[12] = system: NIH3T3 cells; test: Microscopic evaluation; type: cell-based, mouse; settings: 10 μM, 3 days, HABP staining, vs DMSO control
Summary of the method: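 NIH3T3 seeded at 2 × 10^4 cells/well; next day fresh medium with 10 μM test compound, 3 days. Fixed 10 min in 10% buffered formalin, avidin-biotin blocked, biotinylated HABP overnight at 4°C, then streptavidin-Alexa 488, Hoechst and phalloidin. Confocal 40× 5 × 5 mosaics; HA-positive area as % of total cell area. Three wells. Controls: 0.05% DMSO; hyaluronidase digest of untreated cells (1 mg/mL, 30 min, 37°C).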

[13] = system: B16F10 cells; settings: 30 μM, ref Nagy et al. 2019; cited from earlier work
[14] = system: hyaluronan synthase activity; settings: plasma membrane preparations containing hyaluronan synthase activity; ref Nakamura et al. 1997; cited from earlier work
[15] = system: endothelial cells; settings: 0.6 μM, ref Nagy et al. 2010; cited from earlier work
[16] = system: A2058 melanoma cells, MCF-7 and MDA-MB-361 breast, SKOV-3 ovarian and UT-SCC118 squamous carcinoma cells; settings: incubation with 4MU; ref Kultti et al. 2009; cited from earlier work
[17] = mice fed with 5% chow, averaged over 24 h; ref Kuipers et al. 2016; cited from earlier work
[18] = system: CCl4 induced liver fibrosis; settings: CCl4 treated animals; ref Andreichenko et al. 2019; cited from earlier work
[19] = system: human pancreatic cancer cell (KP1-NL); settings: fixed concentration 10 μM; ref Morohashi et al. 2006; cited from earlier work

Q: Which “Concentration from/over which doubling time increased” value [1] does the source give for `CCN(CC)Cc1cc2c(-c3ccccc3)cc(=O)oc2c(C)c1O` [IV, 6-((diethylamino)methyl)-7-hydroxy-8-methyl-4-phenyl-2H-chromen-2-one] here?
A: ≥ 500 µM

Q: Which results are given for `Cc1c2c(cc3c(-c4ccccc4)cc(=O)oc13)C(=O)CC1(CCCCC1)O2` [Compound VI, 10′-methyl-6′-phenyl-3′H-spiro[cyclohexane-1,2′-pyrano[3,2-g]chromene]-4′,8′-dione]?
A: Effect on hyaluronan production (in words) [2]: completely abrogated inhibition of hyaluronan production; Did not affect cell viability at concentrations up to [3]: > 1 mM; Not toxic in concentrations up to (MTT) [3]: > 0.5 mM

Q: Which “LC50 mutEt15” value [4] does the source give for `O=C(NC(=O)c1c(F)cccc1F)Nc1ccc(Cl)cc1` [diflubenzuron] here?
A: > 5000 µg/mL

Q: And the “LC50 WT” value [5]?
A: 0.322 µg/mL (≈ 1.04 µM)

Q: Which “Inhibited HAS3 expression at concentrations higher than” value [6] does the source give for `CCOc1cc(C(C)(C)C)ccc1C1COC(c2c(F)cccc2F)=N1` (centres unmarked) [etoxazole, 4-(4-tert-butyl-2-ethoxyphenyl)-2-(2,6-difluorophenyl)-4,5-dihydro-1,3-oxazole] here?
A: higher than 250 μM

Q: And the “Effect on cardiovascular development (in words)” value [7]?
A: inhibits cardiovascular development

Q: And the “Upregulation of HAS2 expression” value ([8]; NIH3T3 cells, 120 μM)?
A: ~1.5 times

Q: And the “Suppression of HAS2 expression” value ([8]; NIH3T3 cells, doses higher than 120 μM)?
A: up to 80%

Q: What about the “αSMA level in liver homogenate (western blot)” value ([9]; CCl4-treated mice, 600 mg/kg daily per os, n = 5) of the same molecule?
A: significant reduction

Q: What about the “Plasma HA” value ([9]; CCl4-treated mice, 600 mg/kg daily per os, 600 mg/kg) of the same molecule?
A: reduced plasma HA to near the control levels

Q: And the “Plasma HA” value ([9]; CCl4-treated mice, 600 mg/kg daily per os, listed as Etoxazole, 600 mg/kg)?
A: reduced HA production

Q: What about the “Blood parameters, compound alone vs control group” value [9] of the same molecule?
A: did not find any significant differences

Q: And the “Hepatotoxicity of compound alone (AST/ALT)” value [9]?
A: no hepatotoxicity

Q: And the IC50 [2]?
A: 4.21 ± 3.82 µM

Q: And the “Not toxic in concentrations up to (MTT)” value [3]?
A: > 1 mM

Q: And the “Hyal1 level (in words)” value ([10]; NIH3T3 cells, all tested concentrations)?
A: significantly dropped

Q: What about the “Level of Hyal2 (in words)” value [11] of the same molecule?
A: not affected

Q: For `CC(=O)c1cc2c(C)cc(=O)oc2c(C)c1O` [VIII, 6-acetyl-7-hydroxy-4,8-dimethyl-2H-chromen-2-one], which “Concentration from/over which doubling time increased” value [1] is on record?
A: > 50 µM

Q: What about the “Decrease of the percentage of HA-positive area” value [12] of the same molecule?
A: at least 3 times

Q: And the “Toxicity at concentrations higher than (MTT)” value [3]?
A: > 60 µM

Q: Which IC50 [2] does the source give for `O=C(NC(=O)c1ccccc1Cl)Nc1ccc(OC(F)(F)F)cc1` [triflumuron, 2-chloro-N-[[4-(trifluoromethoxy)phenyl]carbamoyl] benzamide] here?
A: 1.48 ± 1.44 µM

Q: What about the “Not toxic in concentrations up to (MTT)” value [3] of the same molecule?
A: > 1 mM

Q: Which “Activated HAS3 expression at concentration over” value [6] does the source give for `Cc1cc(=O)oc2cc(O)ccc12` [Compound 4MU, 7-hydroxy-4-methylchromen-2-one] here?
A: over 500 μM

Q: What about the HA production inhibition [13] of the same molecule?
A: 50%

Q: And the IC50 ([8]; Mus musculus, NIH3T3, read-out: IC50 for inhibition of HAS2 expression)?
A: ~250 µM

Q: What about the Doubling time ([1]; 250 μM) of the same molecule?
A: 38 h

Q: And the “Concentration from/over which doubling time increased” value [1]?
A: ≥ 60 µM

Q: What about the “HA synthesis in cell-free assay (in words)” value [14] of the same molecule?
A: did not inhibit HA synthesis

Q: And the “Plasma HA” value ([9]; CCl4-treated mice, 600 mg/kg daily per os)?
A: reduced plasma HA to near the control levels

Q: What about the “Blood parameters, compound alone vs control group” value [9] of the same molecule?
A: did not find any significant differences

Q: What about the “Hepatotoxicity of compound alone (AST/ALT)” value [9] of the same molecule?
A: no hepatotoxicity

Q: What about the “Decrease of the percentage of HA-positive area” value [12] of the same molecule?
A: at least 3 times

Q: What about the “Reduction of hyaluronan secretion” value [15] of the same molecule?
A: 30%

Q: What about the “Depletion of UDP-GlcUA levels” value [16] of the same molecule?
A: 38–95%

Q: What about the IC50 ([10]; Mus musculus, NIH3T3, read-out: Upregulated Hyal1 expression with IC50) of the same molecule?
A: ~250 µM

Q: And the “Hyal2 expression not affected at concentrations up to” value [11]?
A: > 1 mM

Q: And the Effective plasma concentration [17]?
A: 0.89 ± 0.51 μg/mL and 5.1 ± 2.9 μM

Q: And the “Collagen deposition in the liver” value [18]?
A: prevented collagen deposition

Q: Which results are given for `Cc1cc(=O)oc2c(C)c3c(cc12)C(=O)CC1(CCCCC1)O3` [Compound IX, 6′,10′-dimethyl-3′H-spiro[cyclohexane-1,2′-pyrano[3,2-g]chromene]-4′,8′-dione]?
A: Doubling time ([1]; all tested concentrations): 16.5 h; Effect on hyaluronan production (in words) [2]: completely abrogated inhibition of hyaluronan production; Did not affect cell viability at concentrations up to [3]: > 1 mM; Not toxic in concentrations up to (MTT) [3]: > 0.5 mM

Q: With `COc1ccc2c(C)cc(=O)oc2c1` [II, 7-methoxy-4-methyl coumarin] as the molecule, how does the “Inhibitory activity on HA production (in words)” value [19] read?
A: inactive

Q: Which results are given for `CC(C)N1C(=O)N(c2ccccc2)CSC1=NC(C)(C)C` [buprofezin, 2-(tert-butylimino)-5-phenyl-3-(propan-2-yl)-1,3,5-thiadiazinan-4-one]?
A: LC50 mutEt15 [4]: > 1000 µg/mL; IC50 [2]: 1.24 ± 0.87 µM; LC50 WT [5]: 53.2 µg/mL (≈ 174 µM); Not toxic in concentrations up to (MTT) [3]: > 1 mM

Q: For `O=C(NC(=O)c1c(F)cccc1F)Nc1cc(Cl)c(OC(F)(F)C(F)C(F)(F)F)cc1Cl` (centres unmarked) [lufenuron], which “LC50 mutEt15” value [4] is on record?
A: 16.659 µg/mL (≈ 32.6 µM)

Q: And the “LC50 WT” value [5]?
A: 0.148 µg/mL (≈ 0.29 µM)

Q: Which “Concentration from/over which doubling time increased” value [1] does the source give for `Cc1c2c(cc3c(-c4ccccc4)cc(=O)oc13)C(=O)CC1(CCNCC1)O2` [Compound VII, 10′-methyl-6′-phenyl-3′H-spiro[piperidine-4,2′-pyrano[3,2-g]chromene]-4′,8′-dione] here?
A: over 10 μM

Q: And the “Decrease of the percentage of HA-positive area” value [12]?
A: at least 3 times

Q: Which “Concentration from/over which doubling time increased” value [1] does the source give for `CC(=O)c1cc2c(-c3ccccc3)cc(=O)oc2c(C)c1O` [Compound V, 6-acetyl-7-hydroxy-8-methyl-4-phenyl-2H-chromen-2-one] here?
A: ≥ 125 µM

Q: What about the “Toxicity at concentrations higher than (MTT)” value [3] of the same molecule?
A: higher than 125 μM

Q: With `C[C@@H]([C@H](N)C(=O)N[C@H](C(=O)O)[C@H]1O[C@@H](n2ccc(=O)[nH]c2=O)[C@H](O)[C@@H]1O)[C@H](O)c1ccc(O)cn1` [nikkomycin] as the molecule, how does the “Effect on hyaluronan production (in words)” value [2] read?
A: ineffective
